Reference: ChEMBL document CHEMBL4813996, “Design and development of 1,3,5-triazine derivatives as protective agent against spinal cord injury in rat via inhibition of NF-ĸB” (Bioorg Med Chem Lett, 2021)
Blank lines part the entries; values can stand above or below the molecule they belong to. Activity calls are given as the source filed them. The calls are words filed in the database; no cut-off is given here.

Key:
[1] = Inhibition of NFkappaB transcriptional activity in LPS-stimulated mouse RAW264.7 cells
In short: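 IC50 for inhibition of NF-κB transcription, reported as mean ± SD from at least three independent assays.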

Rattus norvegicus [2] = assay: Neuroprotective activity in Sprague-Dawley rat SCI model assessed as reduction in MDA level at 10 to 30 mg/kg, ip administered once daily for 14 days; format: functional, organism-based; conditions: dose 10-30 mg/kg, time 14.0 day
In short: (§1)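 Spinal cord of weight-drop contusion SCI rats dosed at 10, 20 or 30 mg/kg i.p. in 2% CMC daily for 14 days. Oxidative stress indices MDA, GSH and SOD measured in spinal cord. Mean ± SEM, three independent experiments, one-way ANOVA with Tukey test against sham and SCI groups.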

Rattus norvegicus [3] = assay: Neuroprotective activity in Sprague-Dawley rat SCI model assessed as reduction in NFkappaB expression in spinal cord at 10 to 30 mg/kg, ip administered once daily for 14 days by Western blot analysis; format: functional, organism-based; conditions: dose 10-30 mg/kg, time 14.0 day
In short: (§2)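 Weight-drop contusion SCI rats treated with 10, 20 or 30 mg/kg i.p. in 2% CMC daily for 14 days. Spinal cord tissue analysed by western blot for NF-κB, p-IκBα and TLR4, with band quantification. Mean ± SEM of three independent experiments.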

Rattus norvegicus [4] = assay: Neuroprotective activity in Sprague-Dawley rat SCI model assessed as reduction in IL-1beta level at 10 to 30 mg/kg, ip administered once daily for 14 days by ELISA; format: functional, organism-based; conditions: dose 10-30 mg/kg, time 14.0 day
In short: (§3)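 After weight-drop contusion SCI, rats received 10, 20 or 30 mg/kg i.p. as a 2% CMC suspension once daily for 14 days. TNF-α, IL-1β and IL-6 levels determined by ELISA. Mean ± SEM from three independent experiments, one-way ANOVA followed by Tukey post hoc test.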

Rattus norvegicus [5] = assay: Neuroprotective activity in contusion injury induced Sprague-Dawley rat SCI model assessed as restoration of tissue histopathology in spinal cord at 10 to 30 mg/kg, ip administered once daily for 14 days by H and E staining based assay; format: functional, organism-based; conditions: dose 10-30 mg/kg, time 14.0 day
In short: (§4)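 Rats with SCI from weight-drop contusion received 10, 20 or 30 mg/kg i.p., suspended in 2% CMC, daily for 14 days. Spinal cord tissue sections stained with H&E for histopathology and edema. Three independent experiments, mean ± SEM, one-way ANOVA with Tukey post hoc test.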

Rattus norvegicus [6] = assay: Neuroprotective activity in Sprague-Dawley rat SCI model assessed as reduction in IL-6 level at 10 to 30 mg/kg, ip administered once daily for 14 days by ELISA; format: functional, organism-based; conditions: dose 10-30 mg/kg, time 14.0 day; in short: as §3
Rattus norvegicus [7] = assay: Neuroprotective activity in Sprague-Dawley rat SCI model assessed as increase in SOD level at 10 to 30 mg/kg, ip administered once daily for 14 days; format: functional, organism-based; conditions: dose 10-30 mg/kg, time 14.0 day; in short: as §1
Rattus norvegicus [8] = assay: Neuroprotective activity in contusion injury induced Sprague-Dawley rat SCI model assessed as improvement in ratio of wet to dry spinal cord weight at 10 to 30 mg/kg, ip administered once daily for 14 days; format: functional, organism-based; conditions: dose 10-30 mg/kg, time 14.0 day
In short: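 Weight-drop contusion SCI, with a rod dropped on the cord. Rats given 10, 20 or 30 mg/kg i.p. in 2% CMC once a day for 14 days. Ratio of wet to dry spinal cord weight measured 24 h post-SCI. Mean ± SEM of three independent experiments, one-way ANOVA with Tukey test.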

Rattus norvegicus [9] = assay: Neuroprotective activity in contusion injury induced Sprague-Dawley rat SCI model assessed as inhibition of morphological changes in spinal cord at 10 to 30 mg/kg, ip administered once daily for 14 days by H and E staining based assay; format: functional, organism-based; conditions: dose 10-30 mg/kg, time 14.0 day; in short: as §4
Rattus norvegicus [10] = assay: Neuroprotective activity in ip dosed contusion injury induced Sprague-Dawley rat SCI model assessed as restoration of motor functions administered once daily for 14 days; format: functional, organism-based; conditions: dose 10-30 mg/kg, time 14.0 day
In short: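 Spinal cord contusion made by weight drop, a rod dropped onto the cord. Dosing at 10, 20 and 30 mg/kg i.p., suspended in 2% CMC, once daily for 14 days. Motor function scored on the BBB scale on days 1, 4, 7, 10 and 14. Mean ± SEM from three independent experiments, one-way ANOVA with Tukey post hoc test, compared with sham and SCI groups.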

Rattus norvegicus [11] = assay: Neuroprotective activity in Sprague-Dawley rat SCI model assessed as increase in GSH level at 10 to 30 mg/kg, ip administered once daily for 14 days; format: functional, organism-based; conditions: dose 10-30 mg/kg, time 14.0 day; in short: as §1
Rattus norvegicus [12] = assay: Neuroprotective activity in Sprague-Dawley rat SCI model assessed as reduction in IkappaBalpha expression in spinal cord at 10 to 30 mg/kg, ip administered once daily for 14 days by Western blot analysis; format: functional, organism-based; conditions: dose 10-30 mg/kg, time 14.0 day; in short: as §2
Rattus norvegicus [13] = assay: Neuroprotective activity in ip dosed Sprague-Dawley rat SCI model assessed as increase in nissl bodies administered once daily for 14 days by Nissl staining based assay; format: functional, organism-based; conditions: dose 10-30 mg/kg, time 14.0 day
In short: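 Contusion SCI by weight drop. Treatment at 10, 20 or 30 mg/kg i.p. in 2% CMC once daily for 14 days. Neuronal damage assessed by Nissl staining of the spinal cord, with Nissl bodies quantified. Mean ± SEM from three independent experiments.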

Rattus norvegicus [14] = assay: Neuroprotective activity in Sprague-Dawley rat SCI model assessed as reduction in TNFalpha level at 10 to 30 mg/kg, ip administered once daily for 14 days by ELISA; format: functional, organism-based; conditions: dose 10-30 mg/kg, time 14.0 day; in short: as §3
Rattus norvegicus [15] = assay: Neuroprotective activity in Sprague-Dawley rat SCI model assessed as reduction in TLR4 expression in spinal cord at 10 to 30 mg/kg, ip administered once daily for 14 days by Western blot analysis; format: functional, organism-based; conditions: dose 10-30 mg/kg, time 14.0 day; in short: as §2
Rattus norvegicus [16] = assay: Neuroprotective activity in contusion injury induced Sprague-Dawley rat SCI model assessed as reduction in edema in spinal cord at 10 to 30 mg/kg, ip administered once daily for 14 days by H and E staining based assay; format: functional, organism-based; conditions: dose 10-30 mg/kg, time 14.0 day; in short: as §4

SMILES: Cc1ccc(N2CCN(Cc3ccc(C(=O)Nc4nc(C)nc(Nc5nccc(-c6nccs6)n5)n4)cc3)CC2)cc1
IC50 [1]: 9.9 µM

SMILES: C[C@@H]1C[C@H]2[C@@H]3CCC4=CC(=O)C=C[C@]4(C)[C@@]3(F)[C@@H](O)C[C@]2(C)[C@@]1(O)C(=O)CO [DEXAMETHASONE]
IC50 [1]: 0.92 µM

SMILES: COc1ccc(N2CCN(Cc3ccc(C(=O)Nc4nc(C)nc(Nc5nccc(-c6nccs6)n5)n4)cc3)CC2)cc1
IC50 [1]: 87.3 µM

SMILES: Cc1ccc(NC(=O)c2ccc(CN3CCN(C)CC3)cc2)cc1Nc1nccc(-c2cccnc2)n1 [IMATINIB]
IC50 [1]: 1.34 µM

SMILES: Cc1nc(NC(=O)c2ccc(CN3CCN(c4ccc(Br)cc4)CC3)cc2)nc(Nc2nccc(-c3nccs3)n2)n1
IC50 [1]: 3.21 µM

More lines, in order of falling IC50 [1], values ahead:

IC50 [1]: 136 µM
SMILES: Cc1nc(NC(=O)c2ccc(CN3CCN(c4ccccc4)CC3)cc2)nc(Nc2nccc(-c3nccs3)n2)n1

IC50 [1]: 54.2 µM
SMILES: Cc1nc(NC(=O)c2ccc(CN3CCN(c4ccc(O)cc4)CC3)cc2)nc(Nc2nccc(-c3nccs3)n2)n1

IC50 [1]: 6.12 µM
SMILES: Cc1nc(NC(=O)c2ccc(CN3CCN(c4ccc([N+](=O)[O-])cc4)CC3)cc2)nc(Nc2nccc(-c3nccs3)n2)n1

IC50 [1]: 1.04 µM
SMILES: Cc1nc(NC(=O)c2ccc(CN3CCN(c4ccc(Cl)cc4)CC3)cc2)nc(Nc2nccc(-c3nccs3)n2)n1
Activity (Rattus norvegicus [2]): Active
Activity (Rattus norvegicus [3]): Active
Activity (Rattus norvegicus [4]): Active
Activity (Rattus norvegicus [5]): Active
Activity (Rattus norvegicus [6]): Active
Activity (Rattus norvegicus [7]): Active
Activity (Rattus norvegicus [8]): Active
Activity (Rattus norvegicus [9]): Active
Activity (Rattus norvegicus [10]): Dose-Dependent Effect
Activity (Rattus norvegicus [11]): Active
Activity (Rattus norvegicus [12]): Active
Activity (Rattus norvegicus [13]): Dose-Dependent Effect
Activity (Rattus norvegicus [14]): Active
Activity (Rattus norvegicus [15]): Active
Activity (Rattus norvegicus [16]): Active
